{"data": "Experimental data from different studies", "target": "Rho-associated protein kinase 1 (ROCK1, Homo sapiens, UniProt Q13464)", "note": "Lines come from different studies, so protocols differ."}
{"Structure (SMILES)": "CCS(=O)(=O)c1cc2cc(C[C@](O)(CC(C)(C)c3ccc(F)cc3C(N)=O)C(F)(F)F)[nH]c2cn1", "assay": "cell-free assay, competition with immobilised ligand", "conditions": "1 µM", "quantity": "remaining binding", "result": "84%"}
{"Structure (SMILES)": "COc1cc(Cl)c(C(=O)N[C@@H](CN[C@H]2CC[C@@H](N)CC2)Cc2ccc(C#N)cc2)cc1-c1ccc(CN[C@H](C)c2ccc(C)cc2)o1", "assay": "enzyme activity, inhibitor", "conditions": "1 µM", "quantity": "remaining activity", "result": "105%"}
{"Structure (SMILES)": "CN(C)CC#Cc1ccc(OCCCc2sc(N3CCc4cccc(C(=O)Nc5nc6ccccc6s5)c4C3)nc2C(=O)O)c(F)c1", "assay": "cell-free assay, competition with immobilised ligand", "conditions": "1 µM", "quantity": "remaining binding", "result": "100%"}
{"Structure (SMILES)": "CCN(CC)CCNC(=O)c1c(C)[nH]c(/C=C2\\C(=O)Nc3ccc(F)cc32)c1C", "assay": "enzyme activity, inhibitor", "conditions": "10 µM", "quantity": "inhibition", "result": "26%"}
{"Structure (SMILES)": "CSc1nc(C)c(-c2ccnc(Nc3ccc(N4CCOCC4)cc3)c2)[nH]1", "assay": "enzyme activity, inhibitor", "conditions": "10 µM", "quantity": "inhibition", "result": "-4.2%"}
{"Structure (SMILES)": "Cc1sc(C(=O)NC2COC2)cc1-n1cc(NC(=O)Nc2c(F)cccc2Cl)cn1", "assay": "enzyme activity, inhibitor", "conditions": "10 µM", "quantity": "remaining activity", "result": "96.8%"}
{"Structure (SMILES)": "Nc1ncnc2occ(-c3ccc(NC(=O)Nc4cc(C(F)(F)F)ccc4F)cc3)c12", "assay": "cell-free assay, inhibitor", "conditions": "20 µM", "quantity": "remaining signal", "result": "0.1%"}
{"Structure (SMILES)": "c1ccc(N2CCN(Cc3nc4ccccc4[nH]3)CC2)nc1", "assay": "binding, competition with immobilised ligand", "conditions": "1 µM", "quantity": "remaining binding", "result": "100%"}
{"Structure (SMILES)": "CNc1cc(Oc2cc(C(=O)Nc3cc(N4CCN(C)CC4)cc(C(F)(F)F)c3)ccc2C)ncn1", "assay": "target engagement in cells, inhibitor, chemoproteomics", "system": "Huh-7", "conditions": "1 µM", "quantity": "inhibition", "result": "-28.8%"}
{"Structure (SMILES)": "CN(C)C1CCN(CC#Cc2nn(C3CCCC3)c3nc(NCc4ccccc4)ncc23)C1 (stereo not drawn)", "assay": "enzyme activity, inhibitor, FRET", "conditions": "0.1 µM", "quantity": "inhibition", "result": "-5%"}
{"Structure (SMILES)": "Cc1ccc(Nc2nccc(N(C)c3ccc4c(C)n(C)nc4c3)n2)cc1S(N)(=O)=O", "assay": "enzyme activity, inhibitor", "conditions": "0.3 µM", "quantity": "inhibition", "result": "-1%"}
{"Structure (SMILES)": "COc1cc2ncnc(Nc3ccc(Oc4ccccc4)cc3C)c2cc1OC", "assay": "enzyme activity, inhibitor", "conditions": "1 µM", "quantity": "inhibition", "result": "1%"}
{"Structure (SMILES)": "C[C@@H](c1cccc(C#N)c1)n1cc(Cl)cc(C(N)=O)c1=N", "assay": "cell-free assay, competition with immobilised ligand", "conditions": "1 µM", "quantity": "remaining binding", "result": "71%"}
{"Structure (SMILES)": "COc1cccc2c(NCc3ccccc3)nc(-n3c(N)nc4ccccc43)nc12", "assay": "target engagement in cells, inhibitor, chemoproteomics", "conditions": "20 mM", "quantity": "inhibition", "result": "2.2%"}
{"Structure (SMILES)": "CN(c1ccnc(CNc2nc(Nc3ccc4c(c3)CC(=O)N4)ncc2C(F)(F)F)n1)S(C)(=O)=O", "assay": "cell-free assay, competition with immobilised ligand", "conditions": "1 µM", "quantity": "remaining binding", "result": "49%"}
{"Structure (SMILES)": "N#CCCc1ccc2c(c1)-c1[nH]c3ccc([N+](=O)[O-])cc3c1CC(=O)N2", "assay": "cell-free assay", "conditions": "0.5 µM", "quantity": "remaining signal", "result": "38.9%"}
{"Structure (SMILES)": "Cc1c[nH]c2nccc(Oc3c(F)cc(Nc4cc(Cl)nc(N)n4)cc3F)c12", "assay": "cell-free assay, competition with immobilised ligand", "conditions": "0.1 µM", "quantity": "remaining binding", "result": "0.6%"}
{"Structure (SMILES)": "CC(C)(C)c1nc2c(s1)c1nc(N)ncc1c1ccc(NS(=O)(=O)c3c(F)cccc3F)c(F)c12", "assay": "enzyme activity, inhibitor, radiometric", "conditions": "1 µM", "quantity": "remaining activity", "result": "98%"}
{"Structure (SMILES)": "C[C@@H]1CN(c2cc(-c3nn(C)c4ccc(OC5(C)CC5)cc34)ncn2)C[C@H](C)O1", "assay": "cell-free assay, competition with immobilised ligand", "conditions": "1 µM", "quantity": "remaining binding", "result": "100%"}
{"Structure (SMILES)": "O=C1NC(=O)c2cc(Nc3ccc(F)cc3)c(Nc3ccc(F)cc3)cc21", "assay": "cell-free assay", "conditions": "0.5 µM", "quantity": "remaining signal", "result": "96.7%"}
{"Structure (SMILES)": "CNC(=O)c1cc(Oc2ccc(NC(=O)Nc3ccc(Cl)c(C(F)(F)F)c3)cc2)ccn1", "assay": "enzyme activity, inhibitor", "conditions": "0.3 µM", "quantity": "inhibition", "result": "0%"}
{"Structure (SMILES)": "Cc1ccc(NC(=O)c2ccc(C)c(C(F)(F)F)c2)cc1C#Cc1nn(C2CCC(O)CC2)c2ncnc(N)c12 (stereo not drawn)", "assay": "cell-free assay", "conditions": "10 µM", "quantity": "remaining signal", "result": "126%"}
{"Structure (SMILES)": "Cc1cnc(NC2CCOCC2)nc1-n1cnc(C(=O)NC(CN)c2cc(F)cc(Cl)c2)c1 (stereo not drawn)", "assay": "enzyme activity, inhibitor, radiometric", "conditions": "1 µM", "quantity": "remaining activity", "result": "62%"}
{"Structure (SMILES)": "O=C1Nc2ccc(Cl)cc2C1=Cc1cc(Cl)c(O)c(Cl)c1", "assay": "cell-free assay", "conditions": "0.5 µM", "quantity": "remaining signal", "result": "93.2%"}
{"Structure (SMILES)": "CN(C)C(=O)Cn1cc(-c2nc(C3(c4ccc(-c5cnc(N)nc5)cc4)CC3)no2)cn1", "assay": "cell-free assay, competition with immobilised ligand", "conditions": "1 µM", "quantity": "remaining binding", "result": "83%"}
{"Structure (SMILES)": "Cn1cncc1C1=CN(c2ncnc3[nH]cnc23)CCS1", "assay": "enzyme activity, inhibitor, radiometric", "conditions": "50 nM", "quantity": "inhibition", "result": "27%"}
{"Structure (SMILES)": "CC/C(=N\\NC(=O)NCc1cccc(O)c1)c1ccc(O)c(C)c1O", "assay": "enzyme activity, inhibitor", "conditions": "0.1 µM", "quantity": "inhibition", "result": "65.5%"}
{"Structure (SMILES)": "CCN(CC)c1ccc(C2=NNC(=O)CC2C)cc1[N+](=O)[O-] (stereo not drawn)", "assay": "enzyme activity, inhibitor", "conditions": "10 µM", "quantity": "remaining activity", "result": "109%"}
{"Structure (SMILES)": "O=C(Nc1cnn(-c2csc(C(=O)NC3COC3)c2)c1)Nc1c(F)cccc1Cl", "assay": "enzyme activity, inhibitor", "conditions": "5 µM", "quantity": "remaining activity", "result": "78.2%"}
{"Structure (SMILES)": "CN1CC(Oc2cnc(C#N)cc2-c2ccn3nc(NC(=O)C4CC4)cc3c2)C1", "assay": "enzyme activity, inhibitor", "conditions": "1 µM", "quantity": "inhibition", "result": "0%"}
